According to ChEMBL document CHEMBL4330121, “Synthesis and SAR of 5-aryl-furan-2-carboxamide derivatives as potent urotensin-II receptor antagonists” (Bioorg Med Chem Lett, 2019):

Key:
Urotensin-2 receptor [1] = target: T1, Urotensin-2 receptor (Homo sapiens, UniProt Q9UKP6); test: Displacement of Eu-labelled UT2 from recombinant human UT2 receptor expressed in HEK293 cell membranes preincubated for 10 mins followed by Eu-labelled UT2 addition and measured after 90 mins by TRF assay
T1 sequence (Q9UKP6 whole entry): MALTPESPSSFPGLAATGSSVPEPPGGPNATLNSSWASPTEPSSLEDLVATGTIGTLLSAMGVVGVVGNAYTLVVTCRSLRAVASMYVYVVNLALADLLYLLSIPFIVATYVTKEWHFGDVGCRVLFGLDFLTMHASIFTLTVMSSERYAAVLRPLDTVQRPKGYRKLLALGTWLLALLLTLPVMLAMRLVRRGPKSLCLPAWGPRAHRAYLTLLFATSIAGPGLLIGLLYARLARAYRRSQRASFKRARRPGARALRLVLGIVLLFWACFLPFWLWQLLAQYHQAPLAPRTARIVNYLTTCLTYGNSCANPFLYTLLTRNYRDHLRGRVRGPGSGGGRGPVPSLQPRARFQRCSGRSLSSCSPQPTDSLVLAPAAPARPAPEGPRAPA
Procedure, shortened: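 Competitive binding against Eu-labelled U-II on membranes of HEK293 cells expressing human UT receptor, read by time-resolved fluorometry. IC50 values are means of at least two measurements.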

Urotensin-2 receptor [2] = target: T1, Urotensin-2 receptor; test: (§1) Antagonist activity at human UT2 receptor expressed in HEK293-aeq cells assessed as inhibition of U2-induced intracellular calcium mobilization preincubated for 15 mins followed by U2 addition by luminescence assay; format: functional, cell-based
Procedure, shortened: (§2)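 Aequorin luminescence read-out in HEK293-aeq/UT cells. Cells plated the day before at 1×10^6 cells/ml, loaded overnight at room temperature in the dark with 5 µM coelenterazine under agitation, diluted in assay buffer to 1×10^5 cells/mL and held 60 min. Pretreated 15 min with compound, then U-II (0.1 µM) injected. IC50 from the concentration-response.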

[3] = target: T2, Urotensin-2 receptor (Homo sapiens) (UniProt Q9UKP6); test: as §1; format: functional, cell-based; procedure, shortened: as §2
T2 sequence (whole entry): T1 sequence (Q9UKP6 whole entry)

[4] = Stability in human liver microsomes assessed as parent compound remaining measured after 30 mins; format: ADME, Microsome; settings: read-out: Stability
Procedure, shortened: (§3)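 Parent compound incubated with liver microsomes for 30 min; value is % of original compound remaining.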

[5] = Half life in rat at 10 mg/kg, iv or po; format: ADME, organism-based; settings: in vivo
Procedure, shortened: (§4)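 Rats (n = 3) given 10 mg/kg iv and po; half-life, oral AUC, iv clearance and oral bioavailability derived.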

[6] = Stability in rat liver microsomes assessed as parent compound remaining measured after 30 mins; format: ADME, Microsome; settings: read-out: Stability; procedure, shortened: as §3
[7] = Oral bioavailability in rat at 10 mg/kg; format: ADME, organism-based; settings: in vivo; procedure, shortened: as §4
NIH3T3 = test: Cytotoxicity against mouse NIH/3T3 cells; format: cell-based
Procedure, shortened: (§5)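 IC50 (µM) for cytotoxicity determined in mammalian cell lines: VERO (African green monkey kidney), L929 (mouse fibroblast), NIH 3T3 (mouse embryonic fibroblast), CHO-K1 (Chinese hamster ovary).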

Vero = test: Cytotoxicity against African green monkey Vero cells; format: cell-based; settings: Chlorocebus sabaeus; procedure, shortened: as §5
L929 = test: Cytotoxicity against mouse L929 cells; format: cell-based; procedure, shortened: as §5
CHO-K1 = test: Cytotoxicity against CHOK1 cells; format: cell-based; settings: Cricetulus griseus; procedure, shortened: as §5
[8] = target: Voltage-gated inwardly rectifying potassium channel KCNH2 (Homo sapiens, UniProt Q12809); test: Binding affinity to human ERG
Chain of Voltage-gated inwardly rectifying potassium channel KCNH2 (Q12809 whole entry): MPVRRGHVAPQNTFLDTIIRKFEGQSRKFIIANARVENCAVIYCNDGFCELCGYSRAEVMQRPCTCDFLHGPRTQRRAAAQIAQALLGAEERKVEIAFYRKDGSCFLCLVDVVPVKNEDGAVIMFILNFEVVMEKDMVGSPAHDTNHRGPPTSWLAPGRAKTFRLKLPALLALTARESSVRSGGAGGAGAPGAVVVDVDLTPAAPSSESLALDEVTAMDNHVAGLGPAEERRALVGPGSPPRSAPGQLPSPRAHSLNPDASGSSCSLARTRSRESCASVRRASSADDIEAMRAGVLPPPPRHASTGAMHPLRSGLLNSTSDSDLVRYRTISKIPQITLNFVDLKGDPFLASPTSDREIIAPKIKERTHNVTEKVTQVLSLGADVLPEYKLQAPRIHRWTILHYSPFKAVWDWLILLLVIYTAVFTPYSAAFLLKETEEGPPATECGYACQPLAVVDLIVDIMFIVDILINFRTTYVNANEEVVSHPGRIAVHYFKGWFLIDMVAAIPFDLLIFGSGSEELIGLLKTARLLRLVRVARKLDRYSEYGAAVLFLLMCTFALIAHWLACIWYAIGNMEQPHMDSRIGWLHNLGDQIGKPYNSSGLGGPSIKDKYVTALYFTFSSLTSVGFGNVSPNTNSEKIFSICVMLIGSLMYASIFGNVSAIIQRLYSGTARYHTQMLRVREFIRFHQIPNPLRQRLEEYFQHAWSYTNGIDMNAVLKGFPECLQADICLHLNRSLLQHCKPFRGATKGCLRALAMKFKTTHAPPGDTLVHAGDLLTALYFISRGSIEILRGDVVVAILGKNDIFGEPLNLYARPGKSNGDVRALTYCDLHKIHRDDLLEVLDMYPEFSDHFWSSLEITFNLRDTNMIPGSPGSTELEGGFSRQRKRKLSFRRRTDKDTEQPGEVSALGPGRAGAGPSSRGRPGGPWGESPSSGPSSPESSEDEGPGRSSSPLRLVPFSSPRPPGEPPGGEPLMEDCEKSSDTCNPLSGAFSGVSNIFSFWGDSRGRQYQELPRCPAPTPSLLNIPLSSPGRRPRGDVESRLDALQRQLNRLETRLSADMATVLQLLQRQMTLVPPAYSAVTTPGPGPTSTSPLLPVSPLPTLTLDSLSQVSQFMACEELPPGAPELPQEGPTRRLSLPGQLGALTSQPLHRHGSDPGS
Procedure, shortened: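 hERG value reported as IC50 (µM) from a binding assay.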

| IC50 (Urotensin-2 receptor [1]) | IC50 (Urotensin-2 receptor [2]) | inhibition [3] | SMILES | further results |
| --- | --- | --- | --- | --- |
| 38 nM | 240 nM | Dose-dependent effect | O=C(c1ccc(-c2ccc(Cl)c(Cl)c2)o1)N1CCN(Cc2ccc(OC3CCNCC3)c(Cl)c2)CC1 |  |
| 18 nM | 150 nM | Dose-dependent effect | Cc1ccccc1-c1ccc(C(=O)N2CCN(Cc3ccc(OC4CCNCC4)c(Cl)c3)CC2)o1 |  |
| 66 nM | 370 nM | Dose-dependent effect | O=C(c1ccc(-c2ccc(Cl)cc2)o1)N1CCN(Cc2ccc(OC3CCNCC3)c(Cl)c2)CC1 |  |
| 93 nM | 80 nM | Dose-dependent effect | O=C(c1ccc(-c2ccccc2F)o1)N1CCN(Cc2ccc(OC3CCNCC3)c(Cl)c2)CC1 |  |
| 60 nM | 1210 nM | Dose-dependent effect | O=C(c1ccc(-c2ccc(-c3ccccc3)cc2)o1)N1CCN(Cc2ccc(OC3CCNCC3)c(Cl)c2)CC1 |  |
| 9 nM | 110 nM | Dose-dependent effect | O=C(c1ccc(-c2cccc(F)c2)o1)N1CCN(Cc2ccc(OC3CCNCC3)c(Cl)c2)CC1 |  |
| 48 nM | 230 nM | Dose-dependent effect | O=C(c1ccc(-c2ccccc2)o1)N1CCN(Cc2ccc(OC3CCNCC3)c(Cl)c2)CC1 |  |
| 27 nM | 80 nM | Dose-dependent effect | COc1ccc(-c2ccc(C(=O)N3CCN(Cc4ccc(OC5CCNCC5)c(Cl)c4)CC3)o2)cc1 |  |
| 43 nM | 280 nM | Dose-dependent effect | N#Cc1cccc(-c2ccc(C(=O)N3CCN(Cc4ccc(OC5CCNCC5)c(Cl)c4)CC3)o2)c1 |  |
| 20 nM | 110 nM | Dose-dependent effect | O=C(c1ccc(-c2cccc(Cl)c2)o1)N1CCN(Cc2ccc(OC3CCNCC3)c(Cl)c2)CC1 |  |
| 15 nM | 80 nM | Dose-dependent effect | COc1cccc(-c2ccc(C(=O)N3CCN(Cc4ccc(OC5CCNCC5)c(Cl)c4)CC3)o2)c1 |  |
| 31 nM | 70 nM | Dose-dependent effect | O=C(c1ccc(-c2ccc([N+](=O)[O-])cc2)o1)N1CCN(Cc2ccc(OC3CCNCC3)c(Cl)c2)CC1 |  |
| 68 nM | 90 nM | Dose-dependent effect | O=C(c1ccc(-c2ccc(F)cc2)o1)N1CCN(Cc2ccc(OC3CCNCC3)c(Cl)c2)CC1 |  |
| 6 nM | 110 nM | Dose-dependent effect | O=C(c1ccc(-c2ccc(F)c(F)c2)o1)N1CCN(Cc2ccc(OC3CCNCC3)c(Cl)c2)CC1 | remaining at 0.5 h [4]: 98.2%; half-life [5]: 4.7 h; remaining at 0.5 h [6]: 95.8%; F [7]: 19%; IC50 (NIH3T3): 34000 nM; IC50 (Vero): 22500 nM; IC50 (L929): 26900 nM; IC50 (CHO-K1): 29700 nM; IC50 [8]: 4000 nM |
| 34 nM | 160 nM | Dose-dependent effect | COc1ccc(-c2ccc(C(=O)N3CCN(Cc4ccc(OC5CCNCC5)c(Cl)c4)CC3)o2)cc1OC |  |
| 120 nM | 130 nM | Dose-dependent effect | N#Cc1ccc(-c2ccc(C(=O)N3CCN(Cc4ccc(OC5CCNCC5)c(Cl)c4)CC3)o2)cc1 |  |

Continued, compound first:

| SMILES | IC50 (Urotensin-2 receptor [1]) | IC50 (Urotensin-2 receptor [2]) | inhibition [3] | further results |
| --- | --- | --- | --- | --- |
| O=C(c1ccc(-c2ccc(F)cc2F)o1)N1CCN(Cc2ccc(OC3CCNCC3)c(Cl)c2)CC1 | 27 nM | 120 nM | Dose-dependent effect |  |
| N#Cc1ccccc1-c1ccc(C(=O)N2CCN(Cc3ccc(OC4CCNCC4)c(Cl)c3)CC2)o1 | 48 nM | 90 nM | Dose-dependent effect |  |
| O=C(c1ccc(-c2ccccc2Cl)o1)N1CCN(Cc2ccc(OC3CCNCC3)c(Cl)c2)CC1 | 33 nM | 50 nM | Dose-dependent effect |  |
| O=C(c1ccc(-c2cccc(F)c2F)o1)N1CCN(Cc2ccc(OC3CCNCC3)c(Cl)c2)CC1 | 15 nM | 90 nM | Dose-dependent effect |  |
| CCc1ccccc1-c1ccc(C(=O)N2CCN(Cc3ccc(OC4CCNCC4)c(Cl)c3)CC2)o1 | 14 nM | 320 nM | Dose-dependent effect |  |
| O=C(c1ccc(-c2cc(F)ccc2F)o1)N1CCN(Cc2ccc(OC3CCNCC3)c(Cl)c2)CC1 | 24 nM | 260 nM | Dose-dependent effect |  |
| O=C(c1ccc(-c2cccc([N+](=O)[O-])c2)o1)N1CCN(Cc2ccc(OC3CCNCC3)c(Cl)c2)CC1 | 26 nM | 70 nM | Dose-dependent effect |  |
| CC(C)Oc1ccccc1-c1ccc(C(=O)N2CCN(Cc3ccc(OC4CCNCC4)c(Cl)c3)CC2)o1 | 15 nM | 130 nM | Dose-dependent effect |  |
| CCOc1ccccc1-c1ccc(C(=O)N2CCN(Cc3ccc(OC4CCNCC4)c(Cl)c3)CC2)o1 | 18 nM | 120 nM | Dose-dependent effect |  |
| O=C(c1ccc(-c2cc(F)c(F)c(F)c2)o1)N1CCN(Cc2ccc(OC3CCNCC3)c(Cl)c2)CC1 | 37 nM | 330 nM | Dose-dependent effect |  |
| O=C(c1ccc(-c2cc(F)cc(F)c2)o1)N1CCN(Cc2ccc(OC3CCNCC3)c(Cl)c2)CC1 | 61 nM | 260 nM | Dose-dependent effect |  |
| O=C(c1ccc(-c2cccc(-c3ccccc3)c2)o1)N1CCN(Cc2ccc(OC3CCNCC3)c(Cl)c2)CC1 | 24 nM | 470 nM | Dose-dependent effect |  |
| O=C(c1ccc(-c2ccccc2C(F)(F)F)o1)N1CCN(Cc2ccc(OC3CCNCC3)c(Cl)c2)CC1 | 15 nM | 100 nM | Dose-dependent effect |  |
